These results are taken from ChEMBL document CHEMBL2390875, “Synthesis and pharmacological investigation of new N-hydroxyalkyl-2-aminophenothiazines exhibiting marked MDR inhibitory effect” (Bioorg Med Chem, 2013).

The source made the active and inactive calls. The rule behind the calls is not given here.

The first data set has as its system Hepatocyte. The data set is described as follows: Cytotoxicity against Wistar rat primary hepatocytes assessed as change in cell viability at 10 uM after 3 hrs by MTT assay. Type of data set: cell-based. In short, it runs like this: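 Primary hepatocytes from male Wistar rats (200-250 g), cultured as a monolayer, exposed 3 h to compound or vehicle (control), washed, then incubated with 1 mg/mL MTT for 2 h. Cells lysed in DMSO and absorbance read at 570 nm. Viability expressed as % of control.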
(Formazan colour is commonly taken as a measure of viable cells.)
`COc1ccc(-n2nnc(CCC(O)CN3c4ccccc4[S+]([O-])c4ccc(N5CCOCC5)cc43)n2)cc1` (stereo not drawn): the Activity entry was “Non-toxic”.

As to `COc1ccc(-n2nnc(CCC(O)CN3c4ccccc4Sc4ccc(N5CCOCC5)cc43)n2)cc1` (racemic) [listing 1 of 2 here], the Activity result is on record as “Non-toxic”.

In the case of `COc1ccc(-n2nnc(CCC(O)CN3c4ccccc4S(=O)(=O)c4ccc(N5CCOCC5)cc43)n2)cc1` (stereo not drawn), the Activity result is “Non-toxic”.

Consider `CCN(CC)c1ccc2c(c1)N(CC(O)CCc1nnn(-c3ccc(OC)cc3)n1)c1ccccc1S2` (racemic), for which the Activity entry was “Non-toxic”.

As for `COc1ccc(-n2nnc(CCC(O)CN3c4ccccc4Sc4ccc(NCCN5CCOCC5)cc43)n2)cc1` (stereo not drawn), the Activity entry was “Non-toxic”.

For the next data set, the system named is Hepatocyte. Kind of data set: Inhibition of p-gp in Wistar rat primary hepatocytes assessed as inhibition of rhodamine 123 efflux at 10 uM after 3 hrs. Type of data set: cell-based. The procedure, abridged:
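Collagenase-perfused male Wistar rat hepatocytes plated on collagen and cultured 4 days in supplemented Williams Medium E. Cells preloaded 30 min with 5 µM RH123, then exposed 3 h to compound or 0.1% DMSO vehicle. Cells washed with ice-cold HBSS and lysed in 0.5% Triton X100. Intracellular RH123 read by fluorescence at 519/538 nm. Mean ± SD from three isolations, four wells per condition, Student's t-test.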
With `COc1ccc(-n2nnc(CCC(O)CN3c4ccccc4Sc4ccc(N5CCOCC5)cc43)n2)cc1` (single isomer, unassigned; (-)), the inhibition entry was “Active”.

Turning to `COc1ccc(-n2nnc(CCC(O)CN3c4ccccc4Sc4ccc(N5CCOCC5)cc43)n2)cc1` (stereo in doubt; (+)-3h), the inhibition result is “Active”.

On to `COc1ccc(-n2nnc(CCC(O)CN3c4ccccc4[S+]([O-])c4ccc(N5CCOCC5)cc43)n2)cc1` (stereo not drawn), for which the inhibition result is “Active”.

`COc1ccc(-n2nnc(CCC(O)CN3c4ccccc4Sc4ccc(N5CCN(C)CC5)cc43)n2)cc1` (single isomer, unassigned; (+)): the inhibition result was “Active”.

As for `COc1ccc(-n2nnc(CCC(O)CN3c4ccccc4S(=O)(=O)c4ccc(N5CCOCC5)cc43)n2)cc1` (stereo not drawn), the inhibition entry is “Active”.

As for `CCN(CC)c1ccc2c(c1)N(CC(O)CCc1nnn(-c3ccc(OC)cc3)n1)c1ccccc1S2` (racemic), the inhibition result was “Active”.

Regarding `COc1ccc(-n2nnc(CCC(O)CN3c4ccccc4Sc4ccccc43)n2)cc1` (stereo not drawn), the inhibition entry was “Active”.

With `COc1ccc(-n2nnc(CCC(O)CN3c4ccccc4Sc4ccc(N5CCN(C)CC5)cc43)n2)cc1` (racemic), the inhibition result is “Active”.

On to `COc1ccc(-n2nnc(CCC(O)CN3c4ccccc4Sc4ccc(N5CCOCC5)cc43)n2)cc1` (racemic) [listing 2 of 2 here], for which the inhibition result is “Active”.

On to `COc1ccc(-n2nnc(CCC(O)CN3c4ccccc4Sc4ccc(C(F)(F)F)cc43)n2)cc1` (stereo not drawn), for which the inhibition entry is “Active”.

Take `COc1ccc(-n2nnc(/C=C\C=C\N3c4ccccc4Sc4ccc(Cl)cc43)n2)cc1`: the inhibition entry is “Active”.

As for `COc1ccc(-n2nnc(CCC(O)CN3c4ccccc4Sc4ccc(N5CCN(C)CC5)cc43)n2)cc1` (single isomer, unassigned; (-)), the inhibition entry was “Active”.

As for `COc1ccc(-n2nnc(CCC(O)CN3c4ccccc4Sc4ccc(NC(C)=O)cc43)n2)cc1` (stereo not drawn), the inhibition entry was “Active”.
